According to article PMC3201796 (Cell host & microbe, 2011):
In brackets after ≈: the same amount, converted by molar mass. Read-outs that look alike come from different tables or passages of the source.

Legend:
[1] = system: PHKs; test: Cytotoxicity by cell morphology; assay type: cell-based, human; conditions: non-infected
Outline: (§1)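 Run in non-infected cultures in parallel with the antiviral assay. Cells exposed to test compound and examined microscopically at day 3. MCC is the lowest concentration giving a detectable change in cell morphology.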

[2] = system: HSV-1F; test: Human tonsillar tissue ex vivo infected with HSV-1; assay type: cell-based
[3] = MTT viability assay in epithelial TZM-Bl cells; assay type: cell-based, human; conditions: up to 1,000 μg/ml; data not shown
Outline: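 Confluent TZM-Bl epithelial monolayers exposed to a range of test compound concentrations for 3–4 days, then given MTT dye. Viable cells convert it to formazan, measured by optical density.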

[4] = Cytostatic activity; assay type: cell-based; conditions: human, PHKs, non-infected
[5] = system: HSV-2; assay type: cell-based; conditions: for Virus production (TCID50/ml): M/M
[6] = system: HSV-2G; test: Organotypic epithelial raft cultures infected with HSV-2; assay type: cell-based
[7] = system: HIV-1; conditions: 1% vaginal gel, 889 women, CAPRISA 004; ref Abdool Karim et al., 2010; cited from earlier work
[8] = in vivo; cited from earlier work
[9] = system: HSV-2G, HSV-2MS; test: Human tonsillar tissue ex vivo infected with HSV-2; assay type: cell-based; conditions: 66 μg/ml
[10] = system: HSV-2; test: HSV-2-infected athymic nude mice; assay type: in vivo
Outline: (§2)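 Female NMRI athymic nude or hairless mice (~20 g, ~4 weeks; groups of five) scarified over ~1 cm² lumbosacral area with HSV-1 KOS (5×10^3 PFU) or HSV-2 G (5×10^2). Test compound 1% in 100% DMSO or CAPRISA 004-type gel, topical twice daily for 5 days from 1-2 h post-infection; same vehicle without drug as placebo. Lesions and mortality recorded over one month; Kaplan-Meier survival, log-rank test.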

[11] = system: HEL cells; test: Cytotoxicity by cell morphology; assay type: cell-based, human
Outline: as §1

[12] = system: HIV-1LAI; test: Tonsillar tissue coinfected with HSV-2G and HIV-1LAI, p24 release; assay type: cell-based; conditions: 66 μg/ml
Outline: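 Tonsil tissue blocks (~2 mm) kept on collagen sponge at the air–liquid interface; 27 blocks per condition (9 per well). Infected with HSV-2 strain G, then HIV-1 LAI. Test compound added 12 h before infection and replenished at each medium change for the whole culture. p24 in medium over 3-day periods measured by bead-based assay. Six donors; means ± SEM.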

[13] = system: HSV-1; test: HSV-1-infected athymic nude mice; assay type: in vivo
Outline: as §2

[14] = system: HSV-2G; test: Tonsillar tissue coinfected with HSV-2G and HIV-1LAI, HSV-2 DNA release; assay type: cell-based; conditions: 66 μg/ml; coinfected with HIV-1LAI; n=6
Outline: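 Human tonsillar tissue blocks sequentially infected with HSV-2 G then HIV-1 LAI; 27 blocks per condition, 9 per well in 3 ml medium. Tenofovir at 66 µg/ml kept throughout culture; untreated donor-matched tissues as control. HSV-2 DNA release into medium measured by quantitative real-time PCR; release pooled from 27 blocks per donor; 6 donors.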

[15] = system: HSV-1 and HSV-2; assay type: cell-based; conditions: Fibroblast, read-out: EC50 values (inhibition of cytopathicity), range
Outline: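 HEL fibroblasts or primary human keratinocytes (from neonatal foreskin) infected at 100 TCID50 per strain and grown 3 days at 37 °C, 5% CO2, with a range of test compound concentrations. CPE scored visually. […] Means of at least two independent experiments, ± SD.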

[16] = system: HSV-2G; test: Human cervico-vaginal tissue ex vivo infected with HSV-2G; assay type: cell-based; conditions: 150 μg/ml
[17] = system: HSV-2; assay type: cell-based; conditions: day 6, M/M
[18] = system: HSV-2 (strain NS and RV-124); test: Virus yield reduction assay; assay type: cell-based
Outline: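 HEL monolayers infected with HSV-2 clinical isolates NS or RV-124 at two moi for 2 h at 37 °C, then washed and given test compound in duplicate. At 24, 48 and 72 h, virus released by freeze-thaw and titrated by plaque assay on HEL cells.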

[19] = system: HSV-2; test: HSV-2 cytopathicity in primary monocyte/macrophage cultures; assay type: cell-based; conditions: day 6, M/M
[20] = Cytostatic activity; assay type: cell-based; conditions: human, HEL cells, non-infected
[21] = system: HSV-1KOS; test: Organotypic epithelial raft cultures infected with HSV-1; assay type: cell-based
[22] = system: HSV-2; conditions: 1% vaginal gel, CAPRISA 004; ref Cates, 2010; cited from earlier work
[23] = 1% gel as in CAPRISA 004, topical
[24] = 1% in DMSO, topical, 5 days from day of infection

For `C[C@H](Cn1cnc2c(N)ncnc21)OCP(=O)(O)O` [Tenofovir, (R)-9-[2-(phosphonylmethoxypropyl)adenine]], the “Cell toxicity MCC (minimum cytotoxic concentration)” value [1] was >200 µg/mL, the “reduction of replication vs donor-matched untreated tissue” value (shortened to “reduction of replication”) ([2]; 66 μg/ml, HSV-1F) was 99 ± 0.1% and the EC50 ([2]; Human alphaherpesvirus 1, in Homo sapiens, read-out: EC50 for HSV suppression) was 7 µg/mL (≈ 24.4 µM). For the same compound, the “MTT dye viability testing” value [3] was “did not show measurable toxicity”, the CC50 at 3 days [4] was > 50 µg/mL and the “Virus production (TCID50/ml)” value ([5]; 0.04 μg/ml, day 6) was 3.2×10^5 TCID50/ml. For the same compound, the “Virus production (TCID50/ml)” value ([5]; 0.2 μg/ml, day 6) was 3×10^5 TCID50/ml, the HSV-2 production ([5]; 1 μg/ml or 0.2 μg/ml, no significant protective effect) was 2.4 to 3.0 × 10^5 TCID50/ml and the “Virus production (TCID50/ml)” value ([5]; 1 μg/ml, day 6) was 2.4×10^5 TCID50/ml. For the same compound, the “Virus production (TCID50/ml)” value ([5]; 5 μg/ml, day 6) was 7.2× 10^4 TCID50/ml, the “Virus production (TCID50/ml)” value ([5]; 20 μg/ml, day 6) was 1.3×10^4 TCID50/ml and the “drop in HSV-2 production” value ([5]; 20 μg/ml, from 3.7 × 10^5 TCID50/ml in untreated) was “more than one log10”. The “Virus production (TCID50/ml)” value ([5]; 100 μg/ml, day 6) was “No virus”, the “Virus production (TCID50/ml)” value ([5]; 500 μg/ml, day 6 post infection) was “No virus” and the “HSV-2 replication in M/M” value ([5]; 500 and 100 μg/ml) was “completely suppressed”. For the same compound, the “activity against HSV-2 in rafts” value ([6]; 2 μg/ml) was “inactive”, the “log10 reduction in virus production” value ([6]; 50 μg/ml) was 1.75 log10 and the “protection of virus-induced cytopathicity” value ([6]; 200 μg/ml) was “complete CPE protection”. For the same compound, the “log10 reduction in virus production” value ([6]; 200 μg/ml, 5 days of treatment) was 5.4 log10, the “protection of raft epithelium (histology)” value ([6]; 20 and 5 μg/ml) was “partially protective” and the “reduction of HIV-1 sexual transmission” value [7] was 39%. The “AUC24hr in cervico-vaginal fluid” value [8] was 18600 µg·h/mL, the “level in cervico-vaginal fluid at 24 hr post drug exposure” value [8] was ~ 100 μg/ml and the “reduction of replication” value ([9]; HSV-2G) was 87 ± 12%. The “reduction of replication” value ([9]; HSV-2MS) was 91.7 ± 3.2%, the “appearance of lesions and death vs placebo gel” value [10, 23] was “delayed the appearance of herpesvirus-related lesions and subsequent death” and the morbidity and survival [10, 24] was “statistically significant suppression of morbidity and prolonged the survival”. The “Cell toxicity MCC (minimum cytotoxic concentration)” value ([11]; HEL, non-infected, cell morphology) was >400 µg/mL, the “cytotoxicity as assessed from HEL cell morphology” value ([11]; highest drug concentrations used (500 μg/ml)) was “no signs of tenofovir cytotoxicity” and the “inhibition of HIV-1LAI” value [12] was “inhibited completely”. For the same compound, the “appearance of lesions and death vs placebo gel” value [13, 23] was “delayed the appearance of herpesvirus-related lesions and subsequent death”, the morbidity and survival [13, 24] was “statistically significant suppression of morbidity and prolonged the survival” and the “suppression of HSV-2G replication” value [14] was 96 ± 1%. For the same compound, the EC50 [15] was 103 to 193 µg/mL (≈ 359 to 672 µM), the “reduction of HSV-2G replication (averaged over experiments)” value [16] was 78 ± 9% and the “HSV-2G DNA in culture medium” value ([16]; untreated 6.6 log10 copies/ml, n=5) was 5.5 log10 copies/mL. The “Virus production (PFU/ml)” value ([17]; 0.04 μg/ml) was 8.5×10^4 PFU/ml, the “Virus production (PFU/ml)” value ([17]; 0.2 μg/ml) was 7.3×10^4 PFU/ml and the “Virus production (PFU/ml)” value ([17]; 1 μg/ml) was 6.6×10^4 PFU/ml. The “Virus production (PFU/ml)” value ([17]; 5 μg/ml) was 1.9×10^4 PFU/ml, the “Virus production (PFU/ml)” value ([17]; 20 μg/ml) was 2.2×10^3 PFU/ml and the “Virus production (PFU/ml)” value ([17]; 100 μg/ml) was “No virus”. For the same compound, the “Virus production (PFU/ml)” value ([17]; 500 μg/ml) was “No virus”, the “changes in cell number” value ([18]; HEL cells, any drug concentration) was “no changes in cell number” and the “EC99 (drug concentration that decreases virus titers by two orders of magnitude)” value ([18]; HSV-2 RV-124 and NS, two moi, 24, 48, 72 h post-infection, PFU reduction) was 214 to 390 µg/mL. The “Cytopathicity (CPE) (%)” value ([19]; 0.04 μg/ml) was 85%, the “Cytopathicity (CPE) (%)” value ([19]; 0.2 μg/ml) was 80% and the “Cytopathicity (CPE) (%)” value ([19]; 5 μg/ml) was 60%. For the same compound, the “Cytopathicity (CPE) (%)” value ([19]; 20 μg/ml) was 5%, the “Cytopathicity (CPE) (%)” value ([19]; 100 μg/ml) was “None” and the “Cytopathicity (CPE) (%)” value ([19]; 500 μg/ml) was “None”. For the same compound, the CC50 at 3 days [20] was 547 ± 39 µg/mL (≈ 1900 µM), the “log10 reduction in virus production” value ([21]; 50 μg/ml) was 0.81 log10 and the “protection of virus-induced cytopathicity” value ([21]; 200 μg/ml) was “complete CPE protection”. For the same compound, the “log10 reduction in virus production” value ([21]; 200 μg/ml, 5 days of treatment) was 2.6 log10 and the “reduction of the risk of acquisition of HSV-2” value [22] was 51%.
